Screening results (PubChem BioAssay)
STAT3 blocker – IL-6 driven STAT3 reporter inhibitors, primary screen, U3A cells, luciferase, luminescence, MLSCN library | actives 0.89% (n = 190,000) | inhibition, % at 5.5 µM | IL-6 STAT3-luciferase reporter; host cell line lacks STAT1 | AID 862, 2007;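 active = inhibition above the mean inhibition across all screened compounds plus 3 SD, cut at about 44% in these data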;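 also: 0% = DMSO only wells and 100% = 100 µM nifuroxazide control wells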
APP 5'UTR act – activators of APP 5'UTR luciferase reporter, primary screen, SH-SY5Y cells; activation, % at 2 µM; AID 1276, 2008; SH-SY5Y APP 5'UTR luciferase reporter, luminescence; zero percent = DMSO vehicle wells; actives 1% (n = 190,000);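 active = activation above a set limit, based on mean plus 3 SD of controls, cut at about 140% in these data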
STAT1 inh – STAT1 signaling inhibitors, primary screen, cell-based, HTS, luciferase reporter; NIH 3T3 STAT1-luciferase reporter, IFN-gamma, luminescence; inhibition, % at 5.5 µM; actives 0.35% (n = 200,000); AID 920, 2007;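 active = inhibition above a set limit, the mean inhibition across all tested compounds plus 3 SD, cut at about 34% in these data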;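 also: 0% = IFN-gamma with DMSO and 100% = IFN-gamma with 300 µM nifuroxazide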
STAT1 act – STAT1 signaling activators, primary screen, cell-based, HTS, luciferase reporter; AID 932, 2007; NIH 3T3 STAT1-luciferase reporter, IFN-gamma, luminescence; 100% = IFN-gamma alone, no compound; activation (% of control), % at 5.5 µM; actives 2.6% (n = 200,000);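 active = activation above the screen-wide mean activation plus 3 SD, cut at about 130% in these data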;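 also: raw ratio to IFN-gamma control signal so 100% means no change and 0% no light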
NF-kB neuron act – activators of NF-kB expression in neurons, primary screen, cell-based, HTS | human neuronal cells, NF-kB reporter expression; stronger effect = higher value | actives 1.6% (n = 190,000) | fold change at 12.5 µM; in the data active = fold change above about 3.3
STAT3 act – IL-6 driven STAT3 reporter potentiators, primary screen, U3A cells, luciferase, luminescence, MLSCN library | IL-6 STAT3-luciferase reporter; 100% = signal with IL-6 EC80 alone | activation (% of control), % at 5.6 µM | actives 0.91% (n = 190,000);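 active = activation above the screen-wide mean of compound activation plus 3 SD, cut at about 130% in these data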;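 also: 0% = background luminescence of wells with medium and substrate only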
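System – human U3A cells carrying STAT3-luciferase construct · Probe or stimulus – Interleukin-6, 33 ng/mL · Schedule – compound 1 h, then IL-6 6 h at 37 °C · Signal – luminescence from STAT3-driven luciferase reporter · Evaluation – percent of IL-6-only median luminescence · Benchmarks – IL-6-only high control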
* = called active by the depositor. Hits are enriched below; roughly 5.1% of the tested compounds scored in any of these assays.

How did COc1ccccc1Nc1nc2ccccc2[nH]1 do in these assays?
STAT3 blocker: 17.8; APP 5'UTR act: 46.5; STAT1 inh: -8.5; STAT1 act: 107.8; NF-kB neuron act: 1.71; STAT3 act: 89.2

What do the screens show for `Oc1ccc(F)cc1-c1cc(-c2ccc3c(c2)OCCO3)n[nH]1`?
STAT3 blocker: 6.3; APP 5'UTR act: 197.2*; STAT1 inh: -10.8; STAT1 act: 110.0; NF-kB neuron act: 10.8*; STAT3 act: 98.5

How did CSc1ccc(S(=O)(=O)Nc2ccc(OCC(=O)N3CCOCC3)cc2)cc1 do in these assays?
STAT3 blocker: 14.2; APP 5'UTR act: 11.5; STAT1 inh: 5.1; STAT1 act: 93.4; NF-kB neuron act: 1.04; STAT3 act: 93.0

What do the screens show for `Cc1ccc(NC(=O)CN2C(=O)NC(Cc3c[nH]c4ccccc34)C2=O)cc1S(=O)(=O)N1CCCCC1` (stereo not drawn)?
STAT3 blocker: 5.7; APP 5'UTR act: -7.1; STAT1 inh: 1.8; STAT1 act: 98.3; NF-kB neuron act: 0.7; STAT3 act: 102.5

How did COc1ccc(CC(=O)Nc2ccc(-c3cn4ccccc4n3)cc2)cc1OC do in these assays?
STAT3 blocker: 16.7; APP 5'UTR act: 7.0; STAT1 inh: -11.8; STAT1 act: 110.8; NF-kB neuron act: 1.37; STAT3 act: 85.1

What do the screens show for `COc1ccc(CNC(=O)c2n[nH]c3ccccc23)cc1OC`?
STAT3 blocker: -1.0; APP 5'UTR act: 14.7; STAT1 inh: 8.6; STAT1 act: 92.5; NF-kB neuron act: 1.01; STAT3 act: 101.3

How did O=C(C[n+]1ccc2ccccc2c1)c1ccc(NC(=O)c2ccccc2)cc1 do in these assays?
STAT3 blocker: 5.8; APP 5'UTR act: 19.3; STAT1 inh: -0.1; STAT1 act: 98.1; NF-kB neuron act: 0.78; STAT3 act: 98.0

How did Cc1ccc(NC(=O)C(=O)NCc2ccccn2)cc1 do in these assays?
STAT3 blocker: 3.7; APP 5'UTR act: 26.9; STAT1 inh: -38.2; STAT1 act: 133.7*; NF-kB neuron act: 2.36; STAT3 act: 98.6

How did CCOC(=O)c1cn2c(C)cccc2n1 do in these assays?
STAT3 blocker: 1.7; APP 5'UTR act: 16.8; STAT1 inh: -0.3; STAT1 act: 98.8; NF-kB neuron act: 1.06; STAT3 act: 100.3

What do the screens show for `CCC(C)(C)NC(=O)C1CCN(c2nc(OC)nc(OC)n2)CC1`?
STAT3 blocker: 7.6; APP 5'UTR act: 9.9; STAT1 inh: 3.3; STAT1 act: 95.1; NF-kB neuron act: 1.31; STAT3 act: 100.9

What do the screens show for `O=C(Nc1ccccc1)c1ccc(CSc2ncccn2)cc1`?
STAT3 blocker: 12.3; APP 5'UTR act: 151.7*; STAT1 inh: -44.1; STAT1 act: 139.4*; NF-kB neuron act: 2.47; STAT3 act: 91.4

What do the screens show for `CSC(=S)N/N=C(\C)c1ccccc1`?
STAT3 blocker: 18.5; APP 5'UTR act: -3.1; STAT1 inh: -11.2; STAT1 act: 108.9; NF-kB neuron act: 5.94*; STAT3 act: 86.5

Results for CCCCS(=O)(=O)/C=C\C1C2C=CC(C2)C1S(=O)(=O)CCCC (stereo not drawn) ?
STAT3 blocker: 4.8; APP 5'UTR act: -4.8; STAT1 inh: -0.2; STAT1 act: 100.2; NF-kB neuron act: 0.93; STAT3 act: 100.4

Results for Cc1ccc(-n2c(C)nn(CCOc3ccccc3)c2=O)cc1 ?
STAT3 blocker: -7.4; APP 5'UTR act: 58.0; STAT1 inh: -40.1; STAT1 act: 133.5*; NF-kB neuron act: 2.23; STAT3 act: 110.4

How did CC[C@H](C)[C@@H](NC(=O)O[C@@H]1C(=O)c2cc(Br)ccc2O[C@H]1c1ccc2c(c1)OCO2)C(=O)OC do in these assays?
STAT3 blocker: 1.1; APP 5'UTR act: 7.5; STAT1 inh: 10.5; STAT1 act: 90.5; NF-kB neuron act: 1.33; STAT3 act: 96.7

What do the screens show for `COc1cc(/C=N/Nc2ccccc2[N+](=O)[O-])ccc1OC(=O)c1ccccc1F`?
STAT3 blocker: -9.7; APP 5'UTR act: 192.7*; STAT1 inh: -8.3; STAT1 act: 107.4; NF-kB neuron act: 1.66; STAT3 act: 111.4

What do the screens show for `COc1ccc(-c2cc(C(F)(F)F)c(C#N)c(SCC(=O)Nc3nc(C)co3)n2)cc1`?
STAT3 blocker: 4.1; APP 5'UTR act: 5.6; STAT1 inh: -3.2; STAT1 act: 102.9; NF-kB neuron act: 1.65; STAT3 act: 106.4

Results for Cn1cc(/C=N\NC(=O)c2cccs2)c2ccccc21 ?
STAT3 blocker: 11.3; APP 5'UTR act: 30.3; STAT1 inh: -31.2; STAT1 act: 128.8*; NF-kB neuron act: 1.85; STAT3 act: 94.8

How did Cn1ccnc1SCC(=O)Nc1ccc2ccccc2c1 do in these assays?
STAT3 blocker: 34.6; APP 5'UTR act: 104.7; STAT1 inh: -36.7; STAT1 act: 140.3*; NF-kB neuron act: 4.38*; STAT3 act: 73.5

What do the screens show for `CC(=O)c1ccc(NC(=O)Nc2ccncc2)cc1`?
STAT3 blocker: 19.4; APP 5'UTR act: 19.3; STAT1 inh: -0.1; STAT1 act: 100.3; NF-kB neuron act: 0.8; STAT3 act: 90.2

How did CC1(C)CC(=O)C(N=Nc2ccc(-c3ccccc3)cc2)=C(O)C1 do in these assays?
STAT3 blocker: 15.5; APP 5'UTR act: 136.9*; STAT1 inh: -3.6; STAT1 act: 105.0; NF-kB neuron act: 2.28; STAT3 act: 90.8

How did c1ccc(-n2ncc3c(NCc4cccs4)ncnc32)cc1 do in these assays?
STAT3 blocker: 13.0; APP 5'UTR act: 95.4; STAT1 inh: -38.6; STAT1 act: 137.8*; NF-kB neuron act: 2.19; STAT3 act: 94.3

Results for Cc1sc2nc(-c3cccnc3)nc(Cl)c2c1-c1ccccc1 ?
STAT3 blocker: 2.5; APP 5'UTR act: 14.6; STAT1 inh: -5.3; STAT1 act: 104.7; NF-kB neuron act: 1.13; STAT3 act: 96.2

Results for Oc1c(Br)cc(C=Nc2ccc3nc(-c4ccccc4)[nH]c3c2)c(O)c1Br ?
STAT3 blocker: 9.0; APP 5'UTR act: 69.8; STAT1 inh: -37.2; STAT1 act: 132.9*; NF-kB neuron act: 0.83; STAT3 act: 102.3

How did O=C(Nc1nc2ccccc2[nH]1)C1CCCC1 do in these assays?
STAT3 blocker: -3.7; APP 5'UTR act: 88.6; STAT1 inh: -43.9; STAT1 act: 136.3*; NF-kB neuron act: 0.93; STAT3 act: 107.1

Results for Cc1ccc2nc(N3C(=O)C(O)=C(C(=O)c4ccco4)C3c3cccs3)sc2c1 (stereo not drawn) ?
STAT3 blocker: -20.7; APP 5'UTR act: 170.5*; STAT1 inh: -25.8; STAT1 act: 123.4; NF-kB neuron act: 2.34; STAT3 act: 118.3

Results for COc1ccc(/C=N/NC(N)=S)cc1OC(=O)c1cccc2ccccc12 ?
STAT3 blocker: 14.6; APP 5'UTR act: 19.0; STAT1 inh: -35.8; STAT1 act: 129.6*; NF-kB neuron act: 0.91; STAT3 act: 94.8

How did c1ccc2c(c1)oc1c(NCC3CCCO3)ncnc12 (stereo not drawn) do in these assays?
STAT3 blocker: -6.9; APP 5'UTR act: 24.8; STAT1 inh: -13.6; STAT1 act: 112.4; NF-kB neuron act: 1.25; STAT3 act: 110.2

Results for N#Cc1c(NC(=O)/C=C/c2ccco2)sc2c1CCCC2 ?
STAT3 blocker: -66.6; APP 5'UTR act: -92.6; STAT1 inh: -81.2; STAT1 act: 174.2*; NF-kB neuron act: 0.89; STAT3 act: 154.2*
